# Active and inactive are the calls of the source. No cut-off for these calls is given here.
# System: Rattus norvegicus
# Assay: Lymphopenia activity in Lewis rat at 1 mg/kg, po measured after 2 to 4 hrs
# Assay type: functional, organism-based
# Details: not given
row,Compound,Activity
1,Cc1c2c(nn1-c1nnc(-c3ccc(OC(C)C)c(C#N)c3)s1)CCN(CCC(=O)O)C2,Active
2,CC(C)Oc1ccc(-c2nnc(-n3cc4c(n3)CCN(CCC(=O)O)C4)s2)cc1C#N,Active
3,CC(C)Oc1ccc(-c2nnc(-n3cc4c(n3)CCN(CCC(=O)O)C4)s2)cc1Cl,Active
4,CC(C)Oc1ccc(-c2nnc(-n3ncc4c3CCN(CCC(=O)O)C4)s2)cc1Cl,inactive
5,CCCCCCCCc1ccc(CCC(N)(CO)CO)cc1,Active
6,Cc1c2c(nn1-c1nnc(-c3ccc(OC(C)C)c(Cl)c3)s1)CCN(CCC(=O)O)C2,Active

# System: not listed separately
# Assay: Lipophilicity, log D of the compound at pH 7.4 by chromatography
# Assay type: physicochemical
# Details: buffer
row,Compound,chromatographic logD
1,Cc1c(-c2noc(-c3ccc(OC(C)C)c(C#N)c3)n2)ccc2c1CCN(CCC(=O)O)C2,3.41
2,CC(C)Oc1ccc(-c2nnc(-n3ncc4c3CCNC4)s2)cc1Cl,4.87
3,Cc1nn(-c2nnc(-c3ccc(OC(C)C)c(Cl)c3)s2)c(C)c1CC(=O)O,3.62
4,Cc1nc(C)c(-c2nnc(-c3ccc(OC(C)C)c(Cl)c3)s2)s1,7.76
5,CC(C)Oc1ccc(-c2nnc(-n3cc4c(n3)CCN(CCCC(=O)O)C4)s2)cc1C#N,2.87
6,Cc1c2c(nn1-c1nnc(-c3ccc(OC(C)C)c(Cl)c3)s1)CCNC2,5.32
7,Cc1c2c(nn1-c1nnc(-c3ccc(OC(C)C)c(C#N)c3)s1)CCN(CCC(=O)O)C2,2.76
8,CC(C)Oc1ccc(-c2nnc(-n3cc4c(n3)CCN(CCC(=O)O)C4)s2)cc1C#N,2.58
9,CC(C)Oc1ccc(-c2nnc(-n3cc4c(n3)CCN(CCC(=O)O)C4)s2)cc1Cl,3.26
10,CC(C)Oc1ccc(-c2nnc(-n3ncc4c3CCN(CCC(=O)O)C4)s2)cc1Cl,3.54
11,CC(C)Oc1ccc(-c2nnc(-c3ccccc3)s2)cc1Cl,8.65
12,CC(C)Oc1ccc(-c2nnc(-c3cnn(CC(=O)O)c3)s2)cc1Cl,2.82
13,CC(C)Oc1ccc(-c2nnc(-c3cncn3C)s2)cc1Cl,5.7
14,CC(C)Oc1ccc(-c2nnc(-c3ccno3)s2)cc1Cl,6.93
15,CC(C)Oc1ccc(-c2nnc(-c3cnn(CCN4CCOCC4)c3)s2)cc1Cl,5.59
16,CC(C)Oc1ccc(-c2nnc(-n3cc4c(n3)CCNC4)s2)cc1Cl,4.44
17,CC(C)Oc1ccc(-c2nnc(-n3cc4c(n3)CCNC4)s2)cc1C#N,3.37

# Target: T1, Sphingosine 1-phosphate receptor 1 (Homo sapiens, UniProt P21453)
# Assay: Agonist activity at human S1P1 receptor expressed in RH7777 cells by [35S]GTP-gammaS accumulation assay
# Assay type: cell-based
# Details: not given
# Summary of the method: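 RH7777 S1P1 membranes (1.5 µg/well) precoupled 30 min on ice to WGA SPA beads in 20 mM HEPES, 10 mM MgCl2, 100 mM NaCl, pH 7.4, with 10 µM GDP and 90 µg/mL saponin (final). 0.5 nM [35S]GTPγS final added to compound; plates read immediately by scintillation proximity.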
# T1 sequence (P21453 whole entry): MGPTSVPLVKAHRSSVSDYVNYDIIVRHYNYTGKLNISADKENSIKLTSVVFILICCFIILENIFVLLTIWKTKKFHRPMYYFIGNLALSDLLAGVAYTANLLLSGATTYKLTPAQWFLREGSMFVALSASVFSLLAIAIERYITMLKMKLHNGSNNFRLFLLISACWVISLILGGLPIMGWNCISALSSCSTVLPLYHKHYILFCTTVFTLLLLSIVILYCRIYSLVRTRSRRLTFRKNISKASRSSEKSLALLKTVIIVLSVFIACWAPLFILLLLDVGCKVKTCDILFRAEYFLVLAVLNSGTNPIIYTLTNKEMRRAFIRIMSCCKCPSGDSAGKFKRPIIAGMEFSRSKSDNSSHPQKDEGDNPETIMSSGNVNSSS
row,Compound,EC50 [nM]
1,Cc1c(-c2noc(-c3ccc(OC(C)C)c(C#N)c3)n2)ccc2c1CCN(CCC(=O)O)C2,31.6
2,CC(C)Oc1ccc(-c2nnc(-n3ncc4c3CCNC4)s2)cc1Cl,398
3,Cc1nn(-c2nnc(-c3ccc(OC(C)C)c(Cl)c3)s2)c(C)c1CC(=O)O,1000
4,Cc1nc(C)c(-c2nnc(-c3ccc(OC(C)C)c(Cl)c3)s2)s1,251
5,Cc1c2c(nn1-c1nnc(-c3ccc(OC(C)C)c(Cl)c3)s1)CCNC2,126
6,Cc1c2c(nn1-c1nnc(-c3ccc(OC(C)C)c(C#N)c3)s1)CCN(CCC(=O)O)C2,15.8
7,CC(C)Oc1ccc(-c2nnc(-n3cc4c(n3)CCN(CCC(=O)O)C4)s2)cc1C#N,50.1
8,CC(C)Oc1ccc(-c2nnc(-n3cc4c(n3)CCN(CCC(=O)O)C4)s2)cc1Cl,12.6
9,CC(C)Oc1ccc(-c2nnc(-n3ncc4c3CCN(CCC(=O)O)C4)s2)cc1Cl,126
10,CC(C)Oc1ccc(-c2nnc(-c3ccccc3)s2)cc1Cl,251
11,CC(C)Oc1ccc(-c2nnc(-c3cnn(CC(=O)O)c3)s2)cc1Cl,25100
12,CC(C)Oc1ccc(-c2nnc(-c3cncn3C)s2)cc1Cl,63.1
13,CC(C)Oc1ccc(-c2nnc(-c3ccno3)s2)cc1Cl,1000
14,CC(C)Oc1ccc(-c2nnc(-c3cnn(CCN4CCOCC4)c3)s2)cc1Cl,10000
15,CC(C)Oc1ccc(-c2nnc(-n3cc4c(n3)CCNC4)s2)cc1Cl,631
16,CC(C)Oc1ccc(-c2nnc(-n3cc4c(n3)CCNC4)s2)cc1C#N,501

# Target: Sphingosine 1-phosphate receptor 3 (Homo sapiens, UniProt Q99500)
# Assay: Agonist activity at human S1P3 receptor expressed in RBL cells by [35S]GTP-gammaS accumulation assay
# Assay type: cell-based
# Details: not given
# Summary of the method: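 Sucrose-gradient-purified RBL S1P3 membranes (0.44 µg/well) precoupled 30 min on ice to WGA SPA beads with 2 µg/well saponin in HEPES/MgCl2/NaCl buffer pH 7.4. 5 µM GDP final and 0.3 nM [35S]GTPγS final added, then dispensed onto compound in DMSO. Read by scintillation proximity after 3 h at room temperature.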
# Chain of Sphingosine 1-phosphate receptor 3 (Q99500 whole entry): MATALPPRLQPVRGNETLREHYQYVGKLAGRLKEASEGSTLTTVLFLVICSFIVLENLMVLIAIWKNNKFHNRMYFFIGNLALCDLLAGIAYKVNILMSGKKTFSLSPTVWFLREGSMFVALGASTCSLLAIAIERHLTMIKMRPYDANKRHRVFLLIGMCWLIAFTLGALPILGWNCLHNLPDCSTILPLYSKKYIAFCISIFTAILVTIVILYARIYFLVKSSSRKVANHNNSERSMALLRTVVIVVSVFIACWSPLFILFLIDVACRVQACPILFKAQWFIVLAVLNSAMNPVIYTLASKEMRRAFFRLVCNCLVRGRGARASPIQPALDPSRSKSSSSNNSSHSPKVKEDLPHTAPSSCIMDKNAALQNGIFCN
row,Compound,EC50 [µM]
1,Cc1c(-c2noc(-c3ccc(OC(C)C)c(C#N)c3)n2)ccc2c1CCN(CCC(=O)O)C2,> 39.8
2,CC(C)Oc1ccc(-c2nnc(-n3ncc4c3CCNC4)s2)cc1Cl,> 31.6
3,Cc1nn(-c2nnc(-c3ccc(OC(C)C)c(Cl)c3)s2)c(C)c1CC(=O)O,> 31.6
4,Cc1nc(C)c(-c2nnc(-c3ccc(OC(C)C)c(Cl)c3)s2)s1,> 31.6
5,CC(C)Oc1ccc(-c2nnc(-n3cc4c(n3)CCN(CCCC(=O)O)C4)s2)cc1C#N,> 31.6
6,Cc1c2c(nn1-c1nnc(-c3ccc(OC(C)C)c(Cl)c3)s1)CCNC2,> 31.6
7,Cc1c2c(nn1-c1nnc(-c3ccc(OC(C)C)c(C#N)c3)s1)CCN(CCC(=O)O)C2,> 31.6
8,CC(C)Oc1ccc(-c2nnc(-n3cc4c(n3)CCN(CCC(=O)O)C4)s2)cc1C#N,> 31.6
9,CC(C)Oc1ccc(-c2nnc(-n3cc4c(n3)CCN(CCC(=O)O)C4)s2)cc1Cl,> 31.6
10,CC(C)Oc1ccc(-c2nnc(-n3ncc4c3CCN(CCC(=O)O)C4)s2)cc1Cl,19.9
11,CC(C)Oc1ccc(-c2nnc(-c3ccccc3)s2)cc1Cl,20
12,CC(C)Oc1ccc(-c2nnc(-c3cnn(CC(=O)O)c3)s2)cc1Cl,> 31.6
13,CC(C)Oc1ccc(-c2nnc(-c3cncn3C)s2)cc1Cl,> 31.6
14,CC(C)Oc1ccc(-c2nnc(-c3ccno3)s2)cc1Cl,> 31.6
15,CC(C)Oc1ccc(-c2nnc(-c3cnn(CCN4CCOCC4)c3)s2)cc1Cl,> 31.6
16,CC(C)Oc1ccc(-c2nnc(-n3cc4c(n3)CCNC4)s2)cc1Cl,> 31.6
17,CC(C)Oc1ccc(-c2nnc(-n3cc4c(n3)CCNC4)s2)cc1C#N,> 31.6

# Target: T1, Sphingosine 1-phosphate receptor 1
# Assay: Agonist activity at human S1P1 receptor expressed in CHO-K1 EDG1 cells by beta-arrestin recruitment assay
# Assay type: cell-based
# Details: not given
# Summary of the method: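 CHO-K1 cells stably expressing beta-arrestin 2 and S1P1 fused to complementing beta-galactosidase fragments; grown to 80% confluency, harvested enzyme-free, resuspended in HEPES/BSA assay buffer pH 7.4. Cells at 1x10^4/well added to compound in DMSO, 90 min at 37°C/5% CO2, then 15 min at room temperature; chemiluminescent detection mix 60 min at room temperature, luminescence read.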
Compound,EC50 [nM],Emax [%]
Cc1c(-c2noc(-c3ccc(OC(C)C)c(C#N)c3)n2)ccc2c1CCN(CCC(=O)O)C2,5.01,
CC(C)Oc1ccc(-c2nnc(-n3ncc4c3CCNC4)s2)cc1Cl,794,
Cc1nn(-c2nnc(-c3ccc(OC(C)C)c(Cl)c3)s2)c(C)c1CC(=O)O,1580,
CC(C)Oc1ccc(-c2nnc(-n3cc4c(n3)CCN(CCCC(=O)O)C4)s2)cc1C#N,6.31,
Cc1c2c(nn1-c1nnc(-c3ccc(OC(C)C)c(Cl)c3)s1)CCNC2,158,
Cc1c2c(nn1-c1nnc(-c3ccc(OC(C)C)c(C#N)c3)s1)CCN(CCC(=O)O)C2,3.16,
CC(C)Oc1ccc(-c2nnc(-n3cc4c(n3)CCN(CCC(=O)O)C4)s2)cc1C#N,5.01,
CC(C)Oc1ccc(-c2nnc(-n3cc4c(n3)CCN(CCC(=O)O)C4)s2)cc1Cl,3.98,
CC(C)Oc1ccc(-c2nnc(-n3ncc4c3CCN(CCC(=O)O)C4)s2)cc1Cl,50.1,
CC(C)Oc1ccc(-c2nnc(-n3cc4c(n3)CCNC4)s2)cc1Cl,631,
CC(C)Oc1ccc(-c2nnc(-n3cc4c(n3)CCNC4)s2)cc1C#N,126,
Cc1c2c(nn1-c1nnc(-c3ccc(OC(C)C)c(Cl)c3)s1)CCN(CCC(=O)O)C2,,83

# System: Rattus norvegicus
# Assay: Lymphopenia activity in Lewis rat at 1 mg/kg, po measured at 8 hrs
# Assay type: functional, organism-based
# Details: not given
row,Compound,Activity
1,Cc1c2c(nn1-c1nnc(-c3ccc(OC(C)C)c(C#N)c3)s1)CCN(CCC(=O)O)C2,Active
2,CC(C)Oc1ccc(-c2nnc(-n3cc4c(n3)CCN(CCC(=O)O)C4)s2)cc1C#N,Active

# System: Rattus norvegicus
# Assay: Lymphopenia activity in Lewis rat at 0.3 mg/kg, po measured after 24 hrs
# Assay type: functional, organism-based
# Details: not given
# Summary of the method: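 Male Lewis rats (300-350 g) bled by venepuncture the day before dosing. Compound given orally at 0.1-3 mg/kg, or vehicle (1% methylcellulose, 4 mL/kg). Blood taken 0.25-54 h post-dose and lymphocytes counted on an automatic haematology analyser.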
row,Compound,Activity
1,Cc1c2c(nn1-c1nnc(-c3ccc(OC(C)C)c(Cl)c3)s1)CCN(CCC(=O)O)C2,Active

# Target: Sphingosine 1-phosphate receptor 2 (Homo sapiens, UniProt O95136)
# Assay: Agonist activity at human S1P2 receptor expressed in Saccharomyces cerevisiae after 24 hrs by reporter gene assay
# Details: not given
# Summary of the method: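 S. cerevisiae with integrated S1P2 under the GPD promoter, seeded at 0.02 OD600 in histidine-free minimal medium with 5 mM 3-aminotriazole and 100 µM fluorescein-di-(β-D-glucopyranoside). Agonist-driven growth was read as fluorescein fluorescence (ex 485/em 535 nm) after 24 h at 30°C.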
# Chain of Sphingosine 1-phosphate receptor 2 (O95136 whole entry): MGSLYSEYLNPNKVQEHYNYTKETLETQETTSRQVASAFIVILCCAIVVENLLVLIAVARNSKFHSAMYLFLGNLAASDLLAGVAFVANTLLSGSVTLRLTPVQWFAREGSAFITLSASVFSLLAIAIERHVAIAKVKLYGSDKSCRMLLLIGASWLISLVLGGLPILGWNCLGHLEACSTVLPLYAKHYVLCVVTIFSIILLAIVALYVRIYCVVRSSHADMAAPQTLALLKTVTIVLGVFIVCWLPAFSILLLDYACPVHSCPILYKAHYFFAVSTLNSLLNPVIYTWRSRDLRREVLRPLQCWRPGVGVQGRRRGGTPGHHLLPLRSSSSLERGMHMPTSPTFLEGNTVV
row,Compound,Emax [%]
1,Cc1c2c(nn1-c1nnc(-c3ccc(OC(C)C)c(Cl)c3)s1)CCN(CCC(=O)O)C2,0

# Target: T2, Sphingosine 1-phosphate receptor 4 (Homo sapiens) (UniProt O95977)
# T2 sequence (whole entry): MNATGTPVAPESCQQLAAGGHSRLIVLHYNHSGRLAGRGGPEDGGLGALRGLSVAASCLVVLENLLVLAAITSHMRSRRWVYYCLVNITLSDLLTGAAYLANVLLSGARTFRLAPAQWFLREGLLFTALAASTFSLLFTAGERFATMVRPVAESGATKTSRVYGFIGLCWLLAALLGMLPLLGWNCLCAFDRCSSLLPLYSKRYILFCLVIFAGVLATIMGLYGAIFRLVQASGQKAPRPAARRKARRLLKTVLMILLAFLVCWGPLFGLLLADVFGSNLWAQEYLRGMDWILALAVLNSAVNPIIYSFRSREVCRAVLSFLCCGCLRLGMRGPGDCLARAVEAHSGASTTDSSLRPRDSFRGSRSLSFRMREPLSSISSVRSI
# Assay: Agonist activity at human S1P4 receptor expressed in CHO-K1 cells by aequorin calcium accumulation assay
# Assay type: functional, cell-based
# Details: not given
# Summary of the method: (§1)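 CHO-K1 aequorin lines revived in DMEM F12 with 10% charcoal-stripped FBS, recovered 30 min at 37°C, then loaded 18-24 h at room temperature in the dark with 5 µM coelenterazine at 2.5x10^6 cells/mL. Cells were added at 1x10^5/well to compound, and flash luminescence was recorded immediately.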
row,Compound,Emax [%]
1,Cc1c2c(nn1-c1nnc(-c3ccc(OC(C)C)c(Cl)c3)s1)CCN(CCC(=O)O)C2,7

# Target: Sphingosine 1-phosphate receptor 5 (Homo sapiens, UniProt Q9H228)
# Assay: Agonist activity at human S1P5 receptor expressed in CHO-K1 cells by aequorin calcium accumulation assay
# Assay type: functional, cell-based
# Details: not given
# Summary of the method: as §1
# Chain of Sphingosine 1-phosphate receptor 5 (Q9H228 whole entry): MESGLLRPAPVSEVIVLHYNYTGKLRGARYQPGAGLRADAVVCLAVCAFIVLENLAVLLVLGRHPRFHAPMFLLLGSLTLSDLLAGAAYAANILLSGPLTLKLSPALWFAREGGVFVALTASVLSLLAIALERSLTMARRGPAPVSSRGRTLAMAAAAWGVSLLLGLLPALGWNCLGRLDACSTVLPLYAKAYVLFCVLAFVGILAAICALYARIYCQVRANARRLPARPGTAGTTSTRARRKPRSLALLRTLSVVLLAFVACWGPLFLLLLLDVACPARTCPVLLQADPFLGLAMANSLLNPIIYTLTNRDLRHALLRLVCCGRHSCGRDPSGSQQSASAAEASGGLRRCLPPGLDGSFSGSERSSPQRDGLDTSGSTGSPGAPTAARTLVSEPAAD
row,Compound,Emax [%]
1,Cc1c2c(nn1-c1nnc(-c3ccc(OC(C)C)c(Cl)c3)s1)CCN(CCC(=O)O)C2,63

# System: Rattus norvegicus
# Assay: Lymphopenia activity in Lewis rat at 1 mg/kg, po measured after 24 hrs
# Assay type: functional, organism-based
# Details: not given
row,Compound,Activity
1,CC(C)Oc1ccc(-c2nnc(-n3cc4c(n3)CCN(CCC(=O)O)C4)s2)cc1Cl,inactive
2,Cc1c2c(nn1-c1nnc(-c3ccc(OC(C)C)c(Cl)c3)s1)CCN(CCC(=O)O)C2,Active

# Target: T1, Sphingosine 1-phosphate receptor 1
# Assay: Agonist activity at human S1P1 receptor by receptor internalisation assay
# Details: not given
row,Compound,Emax [%]
1,Cc1c2c(nn1-c1nnc(-c3ccc(OC(C)C)c(Cl)c3)s1)CCN(CCC(=O)O)C2,109

# From ChEMBL document CHEMBL3769384, “Discovery of Tetrahydropyrazolopyridine as Sphingosine 1-Phosphate Receptor 3 (S1P3)-Sparing S1P1 Agonists Active at Low Oral Doses” (J Med Chem, 2016)
